Converted amounts (≈) assume the structure as drawn.

Data set [1] in a line: Aqueous solubility of the compound at pH 2 by HPLC analysis. The format is physicochemical. The note with it: buffer. The gist of the method:
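Solubility in aqueous buffer at pH 2.0, chosen to mimic stomach conditions; dissolved compound quantified by HPLC.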

Data set [2] concerns Human immunodeficiency virus 1. Kind of data set: Fold resistance, ratio of EC50 for HIV1 A17 expressing K103N/Y181C mutant infected in human MT2 cells to EC50 for wild-type HIV1 3B infected in human MT2 cells. Type of data set: functional.
In data set [3] the test system is Human immunodeficiency virus 1. In words: Antiviral activity against wild type HIV1 3B infected in human MT2 cells assessed as inhibition of viral replication. The note with it: Human immunodeficiency virus 1, 3B. Type of data set: functional, organism-based.
Data set [4] in a line: Selectivity index, ratio of CC50 for human MT2 cells to EC50 for wild type HIV1 3B. Type of data set: toxicity, cell-based. The conditions noted are these: read-out: Selectivity Index. In a few lines:
(§1)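 Run in MT-2 cells, at least in triplicate, reported as mean ± SD; the paired antiviral measurement used wild-type HIV-1 IIIB replication in MT-2 cells.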

Data set [5] can be described thus: Aqueous solubility of the compound at pH 7.4 by HPLC analysis. The format is physicochemical. The conditions noted are these: buffer. In a few lines:
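Solubility in aqueous buffer at pH 7.4, chosen to mimic plasma conditions; dissolved compound quantified by HPLC.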

Data set [6] can be described thus: Lipophilicity, log P of the compound by HPLC analysis. The format is physicochemical. The gist of the method:
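Log P determined experimentally by HPLC at pH 7.4.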

The subject of a further data set is MT2. In words: Cytotoxicity against human MT2 cells assessed as cell viability. Type of data set: cell-based. The gist of the method:
as §1

Data set [7] relates to Human immunodeficiency virus 1. In words: Antiviral activity against drug-resistant HIV1 A17 expressing K103N/Y181C mutant infected in human MT2 cells assessed as inhibition of viral replication. The conditions noted are these: Human immunodeficiency virus 1, A17, MT2.

The term solubility denotes the dissolved amount per volume that the medium holds. The low end stands for little dissolved substance, the high end for much dissolved substance. As a reminder, the EC50 is the midpoint of the concentration-response curve. For orientation: logP means the decadic logarithm of the partition coefficient of the neutral form, usually between octanol and water. As a reminder, the CC50 is the concentration that lowers cell viability or growth by half. In the case of `Cc1cc(C#N)cc(C)c1Oc1cc(Nc2ccc(C#N)cc2)c(N)cc1CO`, the solubility worked out at 9.12 µg/mL (≈ 23.7 µM) in data set [1] and 0.86 µg/mL (≈ 2.24 µM) in data set [5]. The “Ratio EC50” value in data set [2] was found to be 30.9. The EC50 was 0.00107 µM in data set [3] and 0.0331 µM in data set [7]. In addition, the selectivity ratio in data set [4] worked out at 114000. Moreover, the lipophilicity (logP) in data set [6] is on record as 3.57. In addition, in the data set on MT2, the CC50 is 122 µM.
For `CNCc1cc(N)c(Nc2ccc(C#N)cc2)cc1Oc1c(C)cc(C#N)cc1C`, the solubility in data set [1] amounted to 263 µg/mL (≈ 662 µM); in data set [5], 159 µg/mL (≈ 400 µM). In addition, in data set [2], the “Ratio EC50” value amounted to 11.6. Besides, the EC50 in data set [3] worked out at 0.00994 µM; in data set [7], 0.115 µM. Besides, in data set [4], the selectivity ratio is 1280. Moreover, in data set [6], the logP is listed as 1.86. Further, in the data set on MT2, the CC50 amounted to 12.7 µM.
Take `Cc1cc(C#N)cc(C)c1Oc1cc(Nc2ccc(C#N)cc2)c(N)cc1CNC1CC1`: the solubility in data set [1] came to 286 µg/mL (≈ 675 µM); in data set [5], 13 µg/mL (≈ 30.7 µM). Further, in data set [2], the “Ratio EC50” value is 12.3. The EC50 in data set [3] turned out to be 0.0106 µM; in data set [7] it was 0.13 µM. In addition, the selectivity ratio in data set [4] was determined as 1140. The compound further displayed a log partition coefficient (logP) in data set [6] of 3.84. The CC50 in the data set on MT2 worked out at 12.1 µM.
Take `Cc1cc(C#N)cc(C)c1Oc1cc(Nc2ccc(C#N)cc2)c(N)cc1CNCCCO`: the solubility was determined as 290 µg/mL (≈ 657 µM) in data set [1] and 236 µg/mL (≈ 534 µM) in data set [5]. For the same compound, the “Ratio EC50” value in data set [2] is on record as above 328. The EC50 in data set [3] is 0.0061 µM; in data set [7] it was above 2 µM. Also, the selectivity ratio in data set [4] amounted to 2480. Further, the logP in data set [6] was found to be 1.81. In the data set on MT2, the CC50 was 15.1 µM.
Turning to `Cc1cc(C#N)cc(C)c1Oc1cc(Nc2ccc(C#N)cc2)c(N)cc1CN1CCN(C)CC1`, in data set [2], the “Ratio EC50” value is on record as above 11.8. Further, the results for the concentration giving a half-maximal response (EC50) in data set [3] and in data set [7] were 0.17 µM and above 2 µM, respectively. In data set [4], the selectivity ratio amounted to 570. Besides, the cytotoxic concentration (CC50) in the data set on MT2 came to 96.9 µM.
For `Cc1cc(C#N)cc(C)c1Oc1cc(Nc2ccc(C#N)cc2)c(N)cc1COC(C)C`, in data set [2], the “Ratio EC50” value came to 22.5. Besides, the EC50 in data set [3] was 0.014 µM; in data set [7] it was 0.315 µM. Also, the selectivity ratio in data set [4] amounted to 6390. For the same compound, the CC50 in the data set with MT2 amounted to 89.4 µM.
As to `COCc1cc(N)c(Nc2ccc(C#N)cc2)cc1Oc1c(C)cc(C#N)cc1C`, the solubility in data set [1] is 3.75 µg/mL (≈ 9.41 µM); in data set [5], 0.07 µg/mL (≈ 0.176 µM). Besides, in data set [2], the “Ratio EC50” value is recorded as 84.2. For the same compound, the EC50 in data set [3] came to 0.00354 µM; in data set [7], 0.298 µM. The selectivity ratio in data set [4] is 41200. The compound also registered a logP in data set [6] of 3.84. Besides, in the data set on MT2, the 50% cytotoxic concentration (CC50) was 146 µM.
Regarding `CC(=O)OCc1cc(N)c(Nc2ccc(C#N)cc2)cc1Oc1c(C)cc(C#N)cc1C`, the solubility in data set [1] was 16.7 µg/mL (≈ 39.2 µM); in data set [5], 0.2 µg/mL (≈ 0.469 µM). The “Ratio EC50” value in data set [2] was determined as 353. The values for the concentration for a half-maximal effect (EC50) in data set [3] and in data set [7] were 0.00106 µM and 0.374 µM, respectively. For the same compound, the selectivity ratio in data set [4] came to 107000. For the same compound, the logP in data set [6] worked out at 4.4. Besides, in the data set on MT2, the cytotoxic concentration (CC50) came to 113 µM.
`COCc1cc(N)c(Nc2ccc(C#N)cc2)cc1Oc1c(C)cc(/C=C/C#N)cc1C`: the figures for the solubility in data set [1] and in data set [5] were 1.7 µg/mL (≈ 4 µM) and 0.11 µg/mL (≈ 0.259 µM), respectively. Besides, in data set [2], the “Ratio EC50” value was determined as 2.6. Further, the EC50 in data set [3] amounted to 0.00574 µM; in data set [7] it was 0.0147 µM. Besides, the selectivity ratio in data set [4] was determined as 8760. Also, the logP in data set [6] was determined as 4.13. Moreover, the CC50 in the data set with MT2 is 50.3 µM.
For the compound `COCc1cc(N)c(Nc2ccc(C#N)cc2)cc1Oc1c(C)cc(CCC#N)cc1C`, the solubility in data set [1] amounted to 1.82 µg/mL (≈ 4.27 µM); in data set [5] it was 0.66 µg/mL (≈ 1.55 µM). In addition, the “Ratio EC50” value in data set [2] was found to be 0.91. For the same compound, the values for the EC50 in data set [3] and in data set [7] were 0.00325 µM and 0.00295 µM, respectively. Besides, in data set [4], the selectivity ratio was above 61500. Also, the lipophilicity (logP) in data set [6] came to 3.25.
For the compound `CC(=O)OCc1cc(N)c(Nc2ccc(C#N)cc2)cc1Oc1c(C)cc(/C=C/C#N)cc1C`, the solubility stood at 1.87 µg/mL (≈ 4.13 µM) in data set [1] and 0.49 µg/mL (≈ 1.08 µM) in data set [5]. Moreover, the “Ratio EC50” value in data set [2] turned out to be 44.5. For the same compound, the concentration for a half-maximal effect (EC50) in data set [3] came out at 0.00082 µM; in data set [7] it was 0.0365 µM. Besides, in data set [4], the selectivity ratio was found to be 117000. This compound came in with a logP in data set [6] of 4.48. For the same compound, the half-maximal cytotoxic concentration (CC50) in the data set on MT2 is 96.3 µM.
In the case of `CC(=O)OCc1cc(N)c(Nc2ccc(C#N)cc2)cc1Oc1c(C)cc(CCC#N)cc1C`, the solubility in data set [1] was 2.63 µg/mL (≈ 5.79 µM); in data set [5] it was 1.86 µg/mL (≈ 4.09 µM). In addition, the “Ratio EC50” value in data set [2] was determined as 5.1. For the same compound, the figures for the EC50 in data set [3] and in data set [7] were 0.00096 µM and 0.00492 µM, respectively. The selectivity ratio in data set [4] stood at 46700. Besides, the logP in data set [6] was determined as 2.84. Further, the CC50 in the data set with MT2 was 44.8 µM.
For the compound `Cc1cc(/C=C/C#N)cc(C)c1Nc1ccnc(Nc2ccc(C#N)cc2)n1` [RILPIVIRINE], in data set [6] (read-out: logP), the logP is above 5. Besides, the CC50 with MT2 stood at 90.7 µM.
